# High-throughput results as filed in PubChem BioAssay.
# RORa activator: activators of human nuclear receptor RORA; AID 560; 65,000 compounds, 1.5% hits; CHO-K1 Gal4-RORA LBD luciferase reporter, luminescence; percent increase over mock-subtracted basal signal; activation, % at 10 µM;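 active = activation above the mean of all tested compounds plus 3 SD, cut at about 49% in these data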;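 also: 0% = DMSO-treated RORA cells and 100% = added signal equal to DMSO minus mock-transfected cells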
# SF-1 act: activates the human nuclear receptor SF-1. 65,000 compounds, 1.9% hits. CHO-K1 Gal4-SF-1 LBD luciferase reporter; % increase over DMSO SF-1-specific signal. activation, % at 10 µM. AID 522;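 active = activation above the mean activation of all tested compounds plus 3 SD, cut at about 50% in these data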
# Target sequence (Q13285 whole entry, looked up, the tested form may be a part): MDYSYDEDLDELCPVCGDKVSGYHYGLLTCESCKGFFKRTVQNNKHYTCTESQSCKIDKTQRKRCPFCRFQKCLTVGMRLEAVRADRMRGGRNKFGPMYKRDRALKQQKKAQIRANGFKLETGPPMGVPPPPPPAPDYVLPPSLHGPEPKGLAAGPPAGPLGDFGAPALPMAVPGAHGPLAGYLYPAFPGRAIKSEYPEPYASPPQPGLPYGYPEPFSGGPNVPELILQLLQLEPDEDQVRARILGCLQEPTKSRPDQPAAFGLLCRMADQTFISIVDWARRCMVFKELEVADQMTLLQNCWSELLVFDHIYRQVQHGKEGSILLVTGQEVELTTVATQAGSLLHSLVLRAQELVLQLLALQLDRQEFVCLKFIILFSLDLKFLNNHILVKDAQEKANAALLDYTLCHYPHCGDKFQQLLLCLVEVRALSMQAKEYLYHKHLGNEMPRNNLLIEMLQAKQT
#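 Compound – one dose, 10 µM compound, 1% DMSO · Test system – transient Gal4-SF-1 LBD reporter, CHO-K1 · Input – 4,000 cells in each well · Read-out basis – percent activation relative to DMSO median and mock-transfected background · Replicates – single measurement per compound · Technique – steady-glow luciferase luminescence, read after 15 min reagent incubation · Timing – 20 h compound treatment, 37 °C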
# MT1-MMP txn act: activates MT1-MMP transcription | HT1080 MT1-MMP promoter luciferase reporter, luminescence, overnight; active compounds read high | activation factor at 10 µM | 86,000 compounds, 0.16% hits;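 active = activation factor of at least 2 for MT1-MMP transcription at 10 µM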
# M1 antag: antagonists of rat M1 muscarinic receptor. P08482. CHO-M1 cells, Fluo-4 calcium, ACh EC80 antagonist mode; active compounds read low. B-score at 10 µM. AID 628. 64,000 compounds, 3.4% hits;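 active = calcium fluorescence response, raw or row-and-column corrected B-score, differing from the plate sample mean either way at a set confidence level, mostly lower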
# M1 agonist: agonists of M1 muscarinic receptor; 64,000 compounds, 3% hits; CHO-M1 cells, Fluo-4 calcium fluorescence, agonist mode; active compounds read high; B-score at 10 µM;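 active = fluorescence rise, raw or as B-score row- and column-corrected plate score, outside the 99.7% band of its plate's samples, either direction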
# * = called active by the depositor; . = not tested or not shown. Only some compounds are listed: those with a hit (about 6.3% of all), similar ones and a draw of the others.
SMILES,RORa activator,SF-1 act,MT1-MMP txn act,M1 antag,M1 agonist
COc1ccccc1C(=O)Nc1ccc2oc(-c3ccc(F)cc3)nc2c1,64.7*,42.4,1.6,-0.57,-0.966
O=C(CSc1n[nH]c(-c2ccc(S(=O)(=O)N3CCCCC3)cc2)n1)Nc1nccs1,-5.8,-9.4,1.8,0.0269,-0.004
O=C(CN1CCN(C(c2ccccc2)c2ccccc2)CC1)NC(=O)NCc1ccco1,-2.3,16.4,1.2,-0.507,-3.17*
CCCCOc1ccc(Cl)cc1CSc1nnc(CC)n1N,-7.0,-6.8,1.2,0.143,-0.381
CS(=O)(=O)c1ccc2nc(NC(=O)c3ccco3)sc2c1,65.5*,74.4*,0.9,-0.0403,-0.418
COc1ccc(-c2csc(NCc3ccco3)n2)cc1,36.8,27.2,0.8,0.847,0.00674
CCCOc1ccc(/C=c2\sc3nc(-c4ccco4)nn3c2=O)cc1OCC,-6.3,-2.4,1.2,0.15,25.1*
CCN(CC)S(=O)(=O)c1ccc2oc(C(=O)NCc3ccc(C)cc3)c(C)c2c1,.,.,1.2,.,.
CCCCCCC(=O)c1c(C)[nH]c(C(=O)OCC)c1C,9.1,52.8*,1.6,-0.574,-0.434
Cc1ccc(P(=Nc2ccccc2)(N2CCOCC2)N2CCOCC2)o1,22.8,10.2,1.2,-1.65,0.496
CCOC(=O)C1CCCN(Cc2ccc(OCC)cc2)C1 (configuration not stated),.,.,1.1,.,.
CC1CCc2nc3ccc(S(=O)(=O)N4CCC(C(=O)NC5CCCC5)CC4)cc3c(C(=O)O)c2C1 (configuration not stated),-12.6,-6.0,1.1,0.0499,0.328
COCn1c(COc2ccc3ccccc3c2)nc2ccccc21,.,.,2.3*,.,.
Brc1ccc(-c2nn3c(-c4ccncc4)nnc3s2)o1,-5.6,0.6,1.1,-3.14*,0.918
O=c1c2c3c(sc2nc2sc(C4CC4)nn12)CCCC3,54.3*,37.3,2*,0.0734,0.636
COCCOC(=O)C1=C(C)NC2=C(C(=O)CCC2)C1c1ccc(N(C)C)cc1 (configuration not stated),4.2,8.2,1.1,-0.0455,1.51
CC(=O)N(CN1C(=O)c2ccccc2C1=O)c1ccccc1,12.9,-5.2,1.2,-0.892,1.05
COC(=O)/C(=C(/F)SCC(C)=O)C(F)(F)F,.,.,1.3,.,.
O=C(CSc1ccc(-c2nc3ccccc3[nH]2)cn1)N1CCN(C(=O)c2ccco2)CC1,5.6,2.5,1.1,-1.02,11.9*
Cc1ccc(OC(=O)c2cccc(C(=O)Oc3ccc(C)cn3)n2)nc1,-7.5,9.7,1.1,0.803,0.546
C/C(N)=C(/C#N)C(=O)CSc1nnnn1-c1ccc(C)cc1,-14.4,11.5,1.6,-0.515,-3.13
C=CCn1c(-c2ccc(OC)cc2)nc2ccccc21,41.6,40.9,1.2,-0.0316,0.189
Cc1ccccc1OCCCN1CCCC1,-15.4,-19.9,1.2,-0.144,-0.572
NC(=O)C1CCN(CCCNC2CC(=O)N(Cc3ccc(N4CCCC4=O)cc3)C2=O)CC1 (configuration not stated),7.5,-8.7,1.1,0.075,4.23*
CCCCOC(=O)Nc1ccc(N2CCCCC2)cc1,94.6*,64.5*,1,0.291,0.794
SMILES,RORa activator,SF-1 act,MT1-MMP txn act,M1 antag,M1 agonist
CC(C)CNC(=O)c1cccc(NC(=O)c2ccc(NC(=O)c3ccco3)cc2)c1,4.6,18.3,0.9,1.44*,0.603
CCCC(=O)n1nc(-c2ccccc2)nc1SC,.,.,1.1,.,.
Cc1cc(-c2nnc3n2CCCCC3)c(C)n1-c1ccccc1,8.8,19.4,1.3,-0.0676,0.0633
O=C(NC1CCCCCC1)c1ccc(N2CCCC2=O)cc1,29.4,53.6*,1.3,-0.0288,0.324
CCOC(=O)c1cnc2c(-c3ccccc3)cnn2c1N,-4.6,52.4*,0.8,0.328,0.416
COC(=O)c1ccc(S(=O)(=O)NCCSc2nnc3c4ccccc4n(C)c3n2)cc1,-5.3,1.6,1.1,0.831,-0.867
Cc1cc2oc(=O)cc(CSc3nc(N)cc(N)n3)c2cc1C(C)C,.,.,1.1,.,.
CCCCC(=O)Nc1cccc(-c2cn3ccsc3n2)c1,58.5*,30.2,1.6,0.145,2.1
Cc1cccc(-n2cnc3cc(C(=O)N4CCCCC4)ccc32)c1,15.5,54.6*,1.4,0.121,0.886
COc1ccc(C2CC(c3cccs3)=Nc3ccccc3S2)cc1 (configuration not stated),.,.,2.1*,.,.
CCCN(CCC)Cc1cc2ccccc2c2c1COC2,.,.,1,.,.
CCCn1c(SCC(=O)N2CCN(c3ccc(OC)cc3)CC2)nc2c1c(=O)n(C)c(=O)n2C,-14.0,-17.1,1.1,-0.454,9.64*
CCCCOC(=O)c1ccc(NC(=O)c2ccoc2C)cc1,28.3,44.1,1.2,0.207,-2.67
O=C(NC1CC1)c1cccc(Nc2ccc(-c3ccc4c(c3)OCCO4)nn2)c1,15.8,48.7,1.1,-2.67,3.77*
CCCN1C2CCCC1CC(NC(=O)c1ccccc1)C2 (configuration not stated),-7.4,10.4,1.1,-2.52,-0.0937
O=C(Nc1cccc2nsnc12)c1ccc2c(c1)OCCO2,69.6*,54.2*,1.5,-0.471,0.855
O=C(COc1ccc(F)cc1Br)N1CCc2ccccc21,29.8,51.2*,1.4,0.619,2.16
Cc1ccc(C(=O)Nc2ccc(O)c(C(=O)O)c2)o1,-10.1,5.6,1.1,1.16,-0.14
Brc1ccc(-c2nc(-c3ccncc3)no2)o1,26.9,49.8*,1.4,0.948,1.36
O=C(c1ccc2c(c1)c(=O)oc1ccccc12)N1CCCCC1,49.9*,41.9,1.4,0.473,-0.712
Nn1c(SCC(=O)Nc2ccc(F)cc2F)nnc1-c1cccnc1,4.0,56.7*,1.6,0.822,0.246
Cc1ccc(NC(=O)CS(=O)CC(=O)Nc2ccc3c(c2)OCO3)cc1Cl (configuration not stated),-9.7,1.7,1.1,0.88,-0.00342
Cc1c(NC(=O)N(C)C)c(=O)n(-c2ccccc2)n1C,.,.,1.1,.,.
COC(=O)c1cccc(NC(=O)CCCOc2cccc(C)c2)c1,.,.,1.1,.,.
COc1ccc(Cl)cc1NC(=O)C12CCC(C)(C(=O)O1)C2(C)C (configuration not stated),.,.,1,.,.
SMILES,RORa activator,SF-1 act,MT1-MMP txn act,M1 antag,M1 agonist
Cc1cc(C)nc(N2CCCC(C(=O)Nc3cc(F)ccc3C)C2)n1 (configuration not stated),-15.2,-8.0,1.1,-0.0323,0.322
CCOc1ccc(-c2c[n+](=O)c3c(n2[O-])CCCC3)c(OCC)c1,.,.,1.2,.,.
O=C1C2C3C=CC(C3)C2C(=O)N1c1ccc(-c2nc3ccccc3o2)cc1 (configuration not stated),72.8*,40.6,1.6,0.326,0.88
CCN(CC)C(=O)c1ccc(S(=O)(=O)N2CCC(c3nc4ccccc4s3)CC2)cc1,.,.,1.2,.,.
Cn1c(=O)n(Cc2ccc(Cl)cc2)c(=O)c2c1nc1n2CCN1Cc1ccco1,13.8,1.8,1,-1.05,-2.31*
CC(C)Oc1ccc(-c2nn(-c3ccccc3)cc2/C=c2\sc3ncnn3c2=O)cc1,0.9,-21.6,1.2,-0.799,32.9*
COCCNC(=O)CNS(=O)(=O)c1ccc2nc(C)sc2c1,-6.2,3.9,1.1,-1.18,-0.325
